The structures appear in SMILES notation. pEC50: −log10 of the molar value.

One series in a line: Half-life was determined. The note with it: pH 7.4 phosphate buffer at 37 °C.
The nature of series [1]: Rate constant for loss of chromophore. The series is classed as ADME. In outline: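 UV decay of the 230–260 nm chromophore. Compound dissolved in 0.01 M KOH, then diluted with a large excess of pH 7.4 phosphate buffer in a thermostated 37 °C cuvette. Spectra were recorded within 1–2 s and intermittently afterward. First-order k was taken from the slope of ln(A − A∞) versus time; t1/2 was derived from k.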

The species entered for series [2] is Oryctolagus cuniculus. As to the kind of experiment: Vasorelaxant activity against isolated vascular ring preparation from rabbit thoracic aorta. The series is classed as functional.
Series [3] is filed under the species Oryctolagus cuniculus. As to the kind of experiment: Peak relaxation(Rm) of the vascular ring by the compound at highest concentration. The series is classed as functional.

`CC(C)N[N+]([O-])=N[O-].[Na+]`: in the series “Half-life was determined”, the half-life (as a rule, the time needed for the level to fall by half in the phase considered) worked out at 2.3 min. The compound further yielded a k in series [1] of 0.0051 s⁻¹. Besides, the pEC50 – broadly, the EC50 on a negative log10 scale, so that one unit is a factor of ten – in the series listed under Oryctolagus cuniculus [2] is 6.35. This compound registered a Rm in the series filed under Oryctolagus cuniculus [3] of 85%.
As to `NCCCNCCCCN(CCCN)/[N+]([O-])=N\O`, the half-life in “Half-life was determined” came out at 39 min. The compound further had a k in series [1] of 0.0003 s⁻¹. In the series listed under Oryctolagus cuniculus [2], this compound had a pEC50 of 5.21. For the same compound, in the series filed under Oryctolagus cuniculus [3], the Rm amounted to 56%.
`N.N.O=NN(O)S(=O)(=O)O` yielded a half-life in the series “Half-life was determined” of 6.8 min. The compound also gave a k in series [1] of 0.0017 s⁻¹. For the same compound, the pEC50 in the series listed under Oryctolagus cuniculus [2] was 4.21. This compound showed a Rm in the series filed under Oryctolagus cuniculus [3] of 58%.
Take `[Na+].[Na+].[O-][N+]([O-])=NO` [ANGELI'S SALT]: the half-life in “Half-life was determined” amounted to 2.3 min. Also, the k in series [1] was 0.005 s⁻¹. The pEC50 in the series filed under Oryctolagus cuniculus [2] was 6.23. Moreover, the Rm in the series listed under Oryctolagus cuniculus [3] was determined as 74%.
In the case of `CCN(CC)/[N+]([O-])=N\[O-].[Na+]`, the half-life in the series “Half-life was determined” was determined as 2.1 min. The k in series [1] worked out at 0.0054 s⁻¹. This compound also gave a pEC50 in the series filed under Oryctolagus cuniculus [2] of 6.72. Also, the Rm in the series listed under Oryctolagus cuniculus [3] is 86%.
